Source: PubChem
IMP-1 inh: IMP-1 metallo-beta-lactamase inhibitors, primary screen, biochemical, epi-absorbance readout, Pseudomonas aeruginosa enzyme; purified IMP-1, nitrocefin hydrolysis, epi-absorbance fluorescence; 290,000 tested, 0.45% active; inhibition, % at 5.6 µM;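 active = inhibition above the mean plus 3 SD of all compounds in the same screening run, cut at about 4.5% in these data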;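 note: 0% = IMP-1 with DMSO and 100% = DMSO wells lacking enzyme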
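Assay system: purified recombinant IMP-1 beta-lactamase. Input: IMP-1 0.2 nM before substrate addition. Buffer or medium: Zinc- and detergent-supplemented HEPES buffer, pH 7.1. Schedule: 25 °C, 15 min preincubation, 25 min reaction. Signal: Epi-absorbance fluorescence, 480 nm excitation, 530 nm emission. Evaluation: percent inhibition from optical density relative to buffer-blank wells.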
MEKK2mut PB1 HTS: MEK5 binding signal on mutant MEKK2 PB1, primary screen, biochemical, multiplex bead flow cytometry, Alexa488-MEK5 | AID 1530, 2009 | Alexa488-MEK5 binding to MEKK2 mutant | 290,000 tested, 0.35% active | percent response, % at 10 µM; in the data active = percent response above about 24%, passing the limit was not always enough
MEKK3 PB1 HTS: modulators of MEKK3-MEK5 PB1 binding, primary screen, biochemical, wildtype MEKK3, multiplex bead flow cytometry, Alexa488-MEK5; Mitogen-activated protein kinase kinase kinase 3 (Homo sapiens), Q99759; bead-based flow cytometry, Alexa488-MEK5 binding to MEKK3; actives lie on both sides; 0 = blocked by unlabeled MEK5, 100 = vehicle; binding response (% of control), % at 10 µM; 290,000 tested, 1.4% active;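 active = binding response more than 3 SD above or below the average of its plate-row segment, actives on both sides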;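 note: Alexa488 bead fluorescence after subtracting the streptavidin-only scavenger bead signal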
Target sequence (Q99759 whole entry, looked up): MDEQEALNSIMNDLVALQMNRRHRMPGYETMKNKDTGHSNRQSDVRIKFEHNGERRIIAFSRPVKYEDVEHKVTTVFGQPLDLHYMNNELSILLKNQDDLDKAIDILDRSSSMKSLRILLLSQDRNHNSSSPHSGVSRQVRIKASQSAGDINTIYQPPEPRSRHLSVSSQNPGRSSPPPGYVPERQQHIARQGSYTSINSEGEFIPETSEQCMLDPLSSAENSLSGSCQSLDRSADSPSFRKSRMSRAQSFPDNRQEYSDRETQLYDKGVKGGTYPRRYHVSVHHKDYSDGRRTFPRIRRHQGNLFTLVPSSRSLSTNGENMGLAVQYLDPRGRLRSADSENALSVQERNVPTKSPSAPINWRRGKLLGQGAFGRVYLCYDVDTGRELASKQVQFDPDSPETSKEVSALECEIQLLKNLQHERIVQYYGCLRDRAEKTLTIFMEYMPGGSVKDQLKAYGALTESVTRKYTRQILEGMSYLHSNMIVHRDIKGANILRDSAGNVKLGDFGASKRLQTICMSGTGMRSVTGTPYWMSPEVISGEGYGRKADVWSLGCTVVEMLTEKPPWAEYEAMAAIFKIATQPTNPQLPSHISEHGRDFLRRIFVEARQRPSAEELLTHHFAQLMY
MEKK2 WT-MEK5: modulators of MEK5 binding to wildtype MEKK2, primary screen, biochemical, multiplex bead flow cytometry, Alexa488-MEK5 | 290,000 tested, 1.1% active | Alexa488-MEK5 binding to MEKK2 WT; actives lie on both sides | Mitogen-activated protein kinase kinase kinase 2 (Homo sapiens), Q9Y2U5 | binding response (% of control), % at 10 µM; in the data active = binding response below about 67% or above about 130%
VIM-2 inhibitor: VIM-2 metallo-beta-lactamase inhibitors, primary screen, biochemical, epi-absorbance readout, Pseudomonas aeruginosa enzyme; 290,000 tested, 0.89% active; purified VIM-2, nitrocefin hydrolysis, epi-absorbance fluorescence; inhibition, % at 5.6 µM;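 active = inhibition above the mean of all tested compounds plus 3 SD, cutoff set per screening run, cut at about 7.5% in these data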;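 note: red hydrolysis product quenches plate fluorescence so inhibitors raise well fluorescence; 0% = enzyme with DMSO and 100% = DMSO without enzyme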
MEKK2wt confirm: modulators of MEK5 binding to wildtype MEKK2, confirmation, biochemical, single concentration, multiplex bead flow cytometry; shares compounds with MEKK3 PB1 HTS; Alexa488-MEK5 binding to MEKK2 WT; actives lie on both sides; binding response (% of control), % at 10 µM; 5,900 tested, 2.4% active; AID 1892, 2009; in the data active = binding response below about 16% or above about 210%; inactive = in between
MEKK2mut confirm: mutant MEKK2 PB1-MEK5 binding signal retest – biochemical, single concentration, multiplex bead flow cytometry, confirmation; shares compounds with MEKK3 PB1 HTS; Alexa488-MEK5 binding to MEKK2 mutant; percent response, % at 10 µM; 5,900 tested, 2% active; AID 1893, 2009; in the data active = percent response mostly above about 71%, no sharp cut-off; inactive = mostly below about 38%;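 note: higher means compound restores mutant binding toward wildtype level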
MEKK3 confirm: MEKK3 wild-type PB1 binding to MEK5, inhibitors, confirmation, biochemical, bead multiplex flow cytometry, single concentration, wildtype; shares compounds with MEKK3 PB1 HTS; Alexa488-MEK5 binding to MEKK3; active compounds read low; binding response (% of control), % at 10 µM; 5,900 tested, 1.8% active; AID 1894, 2009;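 active = binding response below 72% of control, or above a set upper limit, though filed actives all read lower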;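 note: 100% = DMSO only wells and 0% = binding blocked by excess unlabeled MEK5; lower values mean stronger disruption of MEK5 binding to MEKK3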
Numbers without * were called inactive; . = no result shown; [ ] = remark or other dose. Sampled rows, rich in hits. Any-hit rate of the full collection: about 3.4%.

SMILES | IMP-1 inh | MEKK2mut PB1 HTS | MEKK3 PB1 HTS | MEKK2 WT-MEK5 | VIM-2 inhibitor | MEKK2wt confirm | MEKK2mut confirm | MEKK3 confirm
Cc1csc(SCC(=O)Nc2sccc2C(N)=O)n1 | 0 | -16 | 2.0*[inhibitor] | 1.0*[inhibitor] | 2 | 95 | -3 | 101
O=c1c2ccccc2nc(COc2ccccc2)n1/N=C/c1c[nH]c2ccccc12 | -4 | 7 | 109 | 101 | -3 | . | . | .
C=CCN(CC=C)C(=S)NCCc1ccc(OC)c(OC)c1 | -3 | 17 | 104 | 107 | 3 | . | . | .
CC1(c2ccccc2)CC(C)(C)N2C(=O)/C(=C3\SC(=S)NC3=O)c3cccc1c32 (stereo not drawn) | -4 | -1 | 147* | 96 | -3 | 95 | -3 | 95
O=C1Nc2ccccc2N(O)N1c1ccc(Cl)cc1 | -3 | -3 | 100 | 94 | -4 | . | . | .
COc1ccc(OC)c(N/C(=N/C(=S)Nc2ccccc2)Nc2nc(C)cc(C)n2)c1 | 1 | -49 | 48*[inhibitor] | 54 | 2 | 88 | -4 | 99
CC1(C)C/C(=N\O)c2cc3c(nc2C1)CCCC3 | -1 | 1 | 103 | 103 | 0 | . | . | .
O=C(CCCCn1c(=O)c2ccccc2n(Cc2ccccc2)c1=O)NC1CCN(Cc2ccccc2)CC1 | 0 | -20 | 22*[inhibitor] | 32*[inhibitor] | 5 | 105 | 2 | 101
COc1ccccc1NC1C=CS(=O)(=O)C1 (stereo not drawn) | -1 | 2 | 98 | 97 | 0 | . | . | .
CCCC(=O)NCc1ccccc1Cl | -3 | 0 | 115 | 106 | -3 | . | . | .
O=C(OCc1ccccc1)/C(=C/c1ccc(Cl)cc1)NC(=O)c1ccccc1Cl | -2 | 24* | 109 | 111 | -3 | 102 | -5 | 103
O=C(Nc1ccccc1Oc1cccnc1)C1CCCN(Cc2ccccc2O)C1 (stereo not drawn) | -4 | 4 | 101 | 102 | -5 | . | . | .
CCOc1ccc(CCNC(=O)C2CC=CCC2C(=O)OC(C)C)cc1OCC (stereo not drawn) | -3 | 7 | 105 | 111 | -1 | . | . | .
COc1ccc(CCNC(=O)CN(c2ccc(OC)c(OC)c2)S(C)(=O)=O)cc1OC | -1 | 5 | 122* | 119 | 0 | 100 | 2 | 101
Cn1c(C(=O)NCCCN2CCN(c3ccccc3F)CC2)cc2c(=O)[nH]c3ccccc3c21 | -6 | 28 | 111 | 148* | 11* | 130 | 5 | 104
CCCCCc1cc(=O)oc2c(C(CCN3CCCC(C)C3)c3ccc(OC)cc3)c(OC)cc(OC)c12 (stereo not drawn) | . | 58* | 110 | 153* | . | 206 | 107* | 105
CC(C)S(=O)(=O)c1csc(C(=O)NN)c1-n1cccc1 | -3 | 0 | 101 | 100 | -4 | . | . | .
Cc1cc2oc(=O)cc(CN3CCCc4ccccc43)c2cc1C | -2 | 228* | 105 | . | -2 | 92 | -13 | 100
Cc1ccc(-n2c(C)cc(C(=O)COc3cccnc3[N+](=O)[O-])c2C)cc1 | -3 | 0 | 152* | 110 | -4 | 98 | -8 | 99
CCOP(=O)(OCC)C(Nc1cccc(C(F)(F)F)c1)c1ccc(C)cc1 (stereo not drawn) | -2 | 0 | 66*[inhibitor] | 103 | -2 | 103 | 2 | 108
